Measurements published in ChEMBL document CHEMBL4152223 (Eur J Med Chem, 2018).
pIC50: −log10 of the molar value. In brackets after ≈: the same amount, converted by molar mass. Activity calls are given as the source filed them. No cut-off for these calls is given here.

Tests used:
[1] = tested on: Mycobacterium tuberculosis; assay: Antimycobacterial activity against Mycobacterium tuberculosis H37Rv after 21 days; type: functional; details: 504 h
[2] = tested on: Mycobacterium kansasii; assay: Antimycobacterial activity against Mycobacterium kansasii 235/80 after 21 days; type: functional; details: 235/80, 504 h
[3] = tested on: Mycobacterium tuberculosis; assay: Antimycobacterial activity against Mycobacterium tuberculosis H37Rv after 14 days; type: functional; details: 336 h
[4] = tested on: Mycobacterium kansasii; assay: Antimycobacterial activity against Mycobacterium kansasii 6509/96 after 14 days; type: functional; details: 6509/96, 336 h
[5] = tested on: Mycobacterium kansasii; assay: Antimycobacterial activity against Mycobacterium kansasii 6509/96 after 7 days; type: functional; details: 6509/96, 168 h
[6] = Selectivity index, ratio of IC50 for human HepG2 cells to MIC for Mycobacterium tuberculosis H37Rv after 14 days; type: toxicity; details: read-out: Selectivity Index
Summary of the method: (§1)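 SI is calculated as HepG2 IC50 divided by MIC. HepG2 cells (passage 2-4) were grown in EMEM with 10% FBS, L-glutamine and non-essential amino acids. Compounds in DMSO were tested in triplicate at eight concentrations, and viability was read by MTS tetrazolium reduction. IC50 is the concentration reducing viability to 50% of control. 10% DMSO served as the 0% viability control.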

[7] = Selectivity index, ratio of IC50 for human HepG2 cells to MIC for Mycobacterium kansasii 6509/96; type: toxicity; details: read-out: Selectivity Index; summary of the method: as §1
[8] = Selectivity index, ratio of IC50 for human HepG2 cells to MIC for Mycobacterium kansasii 235/80; type: toxicity; details: read-out: Selectivity Index; summary of the method: as §1
[9] = tested on: Mycobacterium avium; assay: Antimycobacterial activity against INH/RIF/OFX resistant Mycobacterium avium 330/88 after 21 days; type: functional; details: 330/88, 504 h
[10] = tested on: Mycobacterium avium; assay: Antimycobacterial activity against INH/RIF/OFX resistant Mycobacterium avium 330/88 after 14 days; type: functional; details: 330/88, 336 h
[11] = tested on: Mycobacterium kansasii; assay: Antimycobacterial activity against Mycobacterium kansasii 235/80 after 14 days; type: functional; details: 235/80, 336 h
[12] = tested on: Mycobacterium kansasii; assay: Antimycobacterial activity against Mycobacterium kansasii 6509/96 after 21 days; type: functional; details: 6509/96, 504 h
[13] = tested on: HepG2; assay: Cytotoxicity against human HepG2 cells assessed as reduction in cell viability by MTS assay; type: cell-based
Summary of the method: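 HepG2 human hepatocellular carcinoma cells (passage 2-4) were cultured in Eagle's MEM with 10% FBS, 1% L-glutamine and non-essential amino acids. Compounds were dissolved in DMSO and tested in triplicate at eight concentrations. Viability was read by colorimetric MTS tetrazolium reduction. Controls were 100% viability and 0% viability (10% DMSO). IC50 is the concentration reducing viability to 50% of control.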

[14] = tested on: Mycobacterium kansasii; assay: Antimycobacterial activity against Mycobacterium kansasii 235/80 after 7 days; type: functional; details: 235/80, 168 h
[15] = target: T1, Enoyl-[acyl-carrier-protein] reductase [NADH] (Mycobacterium tuberculosis) (UniProt P9WGR1); assay: Inhibition of Mycobacterium tuberculosis H37Rv InhA assessed as reduction of trehalose monomycolate synthesis at 4 to 8 uM preincubated for 24 hrs followed by [14C]acetate addition and measured after 24 hrs by TLC analysis
T1 sequence (whole entry): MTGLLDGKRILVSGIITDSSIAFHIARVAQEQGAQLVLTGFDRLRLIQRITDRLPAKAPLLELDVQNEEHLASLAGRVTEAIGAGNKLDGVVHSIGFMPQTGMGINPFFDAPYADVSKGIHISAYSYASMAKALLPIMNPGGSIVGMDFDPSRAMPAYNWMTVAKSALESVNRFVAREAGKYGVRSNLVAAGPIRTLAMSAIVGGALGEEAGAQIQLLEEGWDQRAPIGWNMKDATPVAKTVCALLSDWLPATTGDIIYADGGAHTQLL

[16] = tested on: Mycobacterium tuberculosis; assay: Antimycobacterial activity against Mycobacterium tuberculosis H37Rv over producing InhA after 25 days by drop dilution method; type: functional, organism-based
[17] = target: T1, Enoyl-[acyl-carrier-protein] reductase [NADH] (Mycobacterium tuberculosis); assay: Inhibition of Mycobacterium tuberculosis H37Rv InhA assessed as reduction of phosphatidylethanolamine synthesis at 4 to 8 uM preincubated for 24 hrs followed by [14C]acetate addition and measured after 24 hrs by TLC analysis
[18] = target: T1, Enoyl-[acyl-carrier-protein] reductase [NADH] (Mycobacterium tuberculosis); assay: Inhibition of Mycobacterium tuberculosis H37Rv InhA assessed as reduction of methyl esters of fatty acid synthesis at 4 to 8 uM preincubated for 24 hrs followed by [14C]acetate addition and measured after 24 hrs by TLC analysis
[19] = tested on: Mycobacterium tuberculosis; assay: Antimycobacterial activity against Mycobacterium tuberculosis H37Rv after 25 days by drop dilution method; type: functional, organism-based
[20] = target: T1, Enoyl-[acyl-carrier-protein] reductase [NADH] (Mycobacterium tuberculosis); assay: Inhibition of Mycobacterium tuberculosis H37Rv InhA assessed as reduction of cardiolipin synthesis at 4 to 8 uM preincubated for 24 hrs followed by [14C]acetate addition and measured after 24 hrs by TLC analysis
[21] = target: T1, Enoyl-[acyl-carrier-protein] reductase [NADH] (Mycobacterium tuberculosis); assay: Inhibition of Mycobacterium tuberculosis H37Rv InhA assessed as reduction of methoxy and keto mycolic acid synthesis at 4 to 8 uM preincubated for 24 hrs followed by [14C]acetate addition and measured after 24 hrs by TLC analysis
[22] = target: T1, Enoyl-[acyl-carrier-protein] reductase [NADH] (Mycobacterium tuberculosis); assay: Inhibition of Mycobacterium tuberculosis H37Rv InhA assessed as reduction of alpha mycolic acid synthesis at 4 to 8 uM preincubated for 24 hrs followed by [14C]acetate addition and measured after 24 hrs by TLC analysis
[23] = target: T1, Enoyl-[acyl-carrier-protein] reductase [NADH] (Mycobacterium tuberculosis); assay: Inhibition of Mycobacterium tuberculosis H37Rv InhA assessed as reduction of trehalose dimycolate synthesis at 4 to 8 uM preincubated for 24 hrs followed by [14C]acetate addition and measured after 24 hrs by TLC analysis
[24] = target: T1, Enoyl-[acyl-carrier-protein] reductase [NADH] (Mycobacterium tuberculosis); assay: Inhibition of Mycobacterium tuberculosis H37Rv InhA assessed as reduction of cardiolipin synthesis at 40 uM preincubated for 1 hr followed by [14C]glucose addition and measured after 24 hrs by TLC analysis
[25] = tested on: Mycobacterium tuberculosis; assay: Effect on short chain fatty acid acid synthesis in Mycobacterium tuberculosis H37Rv at 40 uM preincubated for 1 hr followed by [14C]glucose addition and measured after 24 hrs by TLC analysis; type: functional, organism-based
[26] = target: T1, Enoyl-[acyl-carrier-protein] reductase [NADH] (Mycobacterium tuberculosis); assay: Inhibition of Mycobacterium tuberculosis H37Rv InhA assessed as reduction of methoxy and keto mycolic acid synthesis at 40 uM preincubated for 1 hr followed by [14C]glucose addition and measured after 24 hrs by TLC analysis
[27] = target: T1, Enoyl-[acyl-carrier-protein] reductase [NADH] (Mycobacterium tuberculosis); assay: Inhibition of Mycobacterium tuberculosis H37Rv InhA assessed as reduction of phosphatidylethanolamine synthesis at 40 uM preincubated for 1 hr followed by [14C]glucose addition and measured after 24 hrs by TLC analysis
[28] = target: T1, Enoyl-[acyl-carrier-protein] reductase [NADH] (Mycobacterium tuberculosis); assay: Inhibition of Mycobacterium tuberculosis H37Rv InhA assessed as reduction of alpha mycolic acid synthesis at 40 uM preincubated for 1 hr followed by [14C]glucose addition and measured after 24 hrs by TLC analysis
[29] = target: T1, Enoyl-[acyl-carrier-protein] reductase [NADH] (Mycobacterium tuberculosis); assay: Inhibition of Mycobacterium tuberculosis H37Rv InhA assessed as reduction of trehalose monomycolate synthesis at 40 uM preincubated for 1 hr followed by [14C]glucose addition and measured after 24 hrs by TLC analysis
[30] = target: T1, Enoyl-[acyl-carrier-protein] reductase [NADH] (Mycobacterium tuberculosis); assay: Inhibition of Mycobacterium tuberculosis H37Rv InhA assessed as reduction of methyl esters of fatty acid synthesis at 40 uM preincubated for 1 hr followed by [14C]glucose addition and measured after 24 hrs by TLC analysis
[31] = target: T1, Enoyl-[acyl-carrier-protein] reductase [NADH] (Mycobacterium tuberculosis); assay: Inhibition of Mycobacterium tuberculosis H37Rv InhA assessed as reduction of trehalose dimycolate synthesis at 40 uM preincubated for 1 hr followed by [14C]glucose addition and measured after 24 hrs by TLC analysis
[32] = target: T1, Enoyl-[acyl-carrier-protein] reductase [NADH] (Mycobacterium tuberculosis); assay: Inhibition of Mycobacterium tuberculosis H37Rv InhA assessed as reduction of trehalose dimycolate synthesis at 36.5 uM preincubated for 1 hr followed by [14C]glucose addition and measured after 24 hrs by TLC analysis
[33] = target: T1, Enoyl-[acyl-carrier-protein] reductase [NADH] (Mycobacterium tuberculosis); assay: Inhibition of Mycobacterium tuberculosis H37Rv InhA assessed as reduction of trehalose monomycolate synthesis at 36.5 uM preincubated for 1 hr followed by [14C]glucose addition and measured after 24 hrs by TLC analysis

Structure (SMILES): CCCCCNC(=O)NNC(=O)c1ccncc1
- MIC [1]: 8 µM (≈ 2 µg/mL)
- MIC [2]: 125 µM (≈ 31.3 µg/mL)
- MIC [3]: 8 µM (≈ 2 µg/mL)
- MIC [4]: 125 µM (≈ 31.3 µg/mL)
- MIC [5]: 125 µM (≈ 31.3 µg/mL)
- selectivity ratio at 336 h [6]: > 500
- selectivity ratio [7]: > 32
- selectivity ratio [8]: > 32
- MIC [9]: > 1000 µM
- MIC [10]: > 1000 µM
- MIC [11]: 125 µM (≈ 31.3 µg/mL)
- MIC [12]: 125 µM (≈ 31.3 µg/mL)
- pIC50 [13]: < 2.40
- MIC [14]: 62.5 µM (≈ 15.6 µg/mL)

Structure (SMILES): CCNC(=O)NNC(=O)c1ccncc1
- MIC [1]: 2 µM (≈ 0.416 µg/mL)
- MIC [2]: 62.5 µM (≈ 13 µg/mL)
- MIC [3]: 1 µM (≈ 0.208 µg/mL)
- MIC [4]: 62.5 µM (≈ 13 µg/mL)
- MIC [5]: 32 µM (≈ 6.66 µg/mL)
- selectivity ratio at 336 h [6]: > 2000
- selectivity ratio [7]: > 64
- selectivity ratio [8]: > 64
- MIC [9]: > 1000 µM
- MIC [10]: 1000 µM (≈ 208 µg/mL)
- MIC [11]: 62.5 µM (≈ 13 µg/mL)
- MIC [12]: 62.5 µM (≈ 13 µg/mL)
- pIC50 [13]: < 2.40
- MIC [14]: 32 µM (≈ 6.66 µg/mL)

Structure (SMILES): CCCNC(=O)NNC(=O)c1ccncc1
- MIC [1]: 1 µM (≈ 0.222 µg/mL)
- MIC [2]: 16 µM (≈ 3.56 µg/mL)
- MIC [3]: 1 µM (≈ 0.222 µg/mL)
- MIC [4]: 8 µM (≈ 1.78 µg/mL)
- MIC [5]: 4 µM (≈ 0.889 µg/mL)
- selectivity ratio at 336 h [6]: > 5000
- selectivity ratio [7]: > 312
- selectivity ratio [8]: > 312
- MIC [9]: 500 µM (≈ 111 µg/mL)
- MIC [10]: 250 µM (≈ 55.6 µg/mL)
- MIC [11]: 8 µM (≈ 1.78 µg/mL)
- MIC [12]: 8 µM (≈ 1.78 µg/mL)
- pIC50 [13]: < 2.30
- MIC [14]: 4 µM (≈ 0.889 µg/mL)

Structure (SMILES): CCCCCCCCCCCCNc1nnc(-c2ccncc2)o1
- MIC [1]: 8 µM (≈ 2.64 µg/mL)
- MIC [2]: 125 µM (≈ 41.3 µg/mL)
- MIC [3]: 4 µM (≈ 1.32 µg/mL)
- MIC [4]: 125 µM (≈ 41.3 µg/mL)
- inhibition [15]: inactive
- MIC [5]: 125 µM (≈ 41.3 µg/mL)
- selectivity ratio at 336 h [6]: > 6.25
- MIC [9]: 16 µM (≈ 5.29 µg/mL)
- Activity [16]: Active
- MIC [10]: 8 µM (≈ 2.64 µg/mL)
- inhibition [17]: inactive
- inhibition [18]: inactive
- Activity [19]: Active
- inhibition [20]: inactive
- inhibition [21]: inactive
- MIC [11]: 125 µM (≈ 41.3 µg/mL)
- MIC [12]: 125 µM (≈ 41.3 µg/mL)
- pIC50 [13]: < 4.30
- inhibition [22]: inactive
- MIC [14]: 125 µM (≈ 41.3 µg/mL)
- inhibition [23]: inactive

Structure (SMILES): CNC(=O)NNC(=O)c1ccncc1
- MIC [1]: 1 µM (≈ 0.194 µg/mL)
- inhibition [24]: Active
- MIC [2]: > 1000 µM
- MIC [3]: 0.5 µM (≈ 0.0971 µg/mL)
- MIC [4]: 500 µM (≈ 97.1 µg/mL)
- Activity [25]: inactive
- MIC [5]: 500 µM (≈ 97.1 µg/mL)
- selectivity ratio at 336 h [6]: > 5000
- MIC [9]: > 1000 µM
- Activity [16]: inactive
- MIC [10]: > 1000 µM
- Activity [19]: inactive
- inhibition [26]: Active
- MIC [11]: > 1000 µM
- inhibition [27]: Active
- MIC [12]: 1000 µM (≈ 194 µg/mL)
- pIC50 [13]: < 2.30
- inhibition [28]: Active
- inhibition [29]: Active
- MIC [14]: 1000 µM (≈ 194 µg/mL)
- inhibition [30]: Active
- inhibition [31]: Active

Structure (SMILES): NNC(=O)c1ccncc1 [ISONIAZID]
- MIC [1]: 1 µM (≈ 0.137 µg/mL)
- MIC [2]: > 250 µM
- MIC [3]: 0.5 µM (≈ 0.0686 µg/mL)
- MIC [4]: 8 µM (≈ 1.1 µg/mL)
- MIC [5]: 8 µM (≈ 1.1 µg/mL)
- selectivity ratio at 336 h [6]: > 5000
- selectivity ratio [7]: > 625
- selectivity ratio [8]: > 625
- MIC [9]: > 250 µM
- MIC [10]: > 250 µM
- MIC [11]: > 250 µM
- MIC [12]: 8 µM (≈ 1.1 µg/mL)
- pIC50 [13]: < 2.30
- inhibition [32]: Active
- inhibition [33]: Active
- MIC [14]: > 250 µM
